# Data as given in ChEMBL document CHEMBL2157880, “Synthesis, antimycobacterial and antibacterial activity of ciprofloxacin derivatives containing a N-substituted benzyl moiety” (2012).
# Test system: Escherichia coli
# Assay: Antibacterial activity against Escherichia coli 10-1 after 18 to 24 hrs by NCCLS method
# Format: functional
# Procedure, shortened: (§1)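 Standard NCCLS (M100-S11) MIC testing against Gram-positive and Gram-negative strains. Plates were incubated at 35 °C for 18–24 h. The MIC was read as the lowest concentration giving complete inhibition of visible bacterial growth.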
row,SMILES,MIC [µg/mL]
1,COc1cc(CN2CCN(c3cc4c(cc3F)c(=O)c(C(=O)O)cn4C3CC3)CC2)ccc1OCc1ccccc1,> 128

# Test system: Staphylococcus epidermidis
# Assay: Antibacterial activity against methicillin-sensitive Staphylococcus epidermidis 10-11 after 18 to 24 hrs by NCCLS method
# Format: functional
# Procedure, shortened: as §1
row,SMILES,MIC [µg/mL]
1,COc1cc(CN2CCN(c3cc4c(cc3F)c(=O)c(C(=O)O)cn4C3CC3)CC2)ccc1OCc1ccccc1,1

# Test system: Escherichia coli
# Assay: Antibacterial activity against extended spectrum beta-lactamases producing Escherichia coli 10-2 after 18 to 24 hrs by NCCLS method
# Format: functional
# Procedure, shortened: as §1
row,SMILES,MIC [µg/mL]
1,COc1cc(CN2CCN(c3cc4c(cc3F)c(=O)c(C(=O)O)cn4C3CC3)CC2)ccc1OCc1ccccc1,> 128

# Test system: Enterococcus faecalis
# Assay: Antibacterial activity against Enterococcus faecalis 10-5 after 18 to 24 hrs by NCCLS method
# Format: functional
# Procedure, shortened: as §1
row,SMILES,MIC [µg/mL]
1,COc1cc(CN2CCN(c3cc4c(cc3F)c(=O)c(C(=O)O)cn4C3CC3)CC2)ccc1OCc1ccccc1,32

# Test system: Staphylococcus aureus
# Assay: Antibacterial activity against Staphylococcus aureus ATCC 2592 after 18 to 24 hrs by NCCLS method
# Format: functional
# Procedure, shortened: as §1
row,SMILES,MIC [µg/mL]
1,COc1cc(CN2CCN(c3cc4c(cc3F)c(=O)c(C(=O)O)cn4C3CC3)CC2)ccc1OCc1ccccc1,2

# Test system: Pseudomonas aeruginosa
# Assay: Antibacterial activity against Pseudomonas aeruginosa 10-20 after 18 to 24 hrs by NCCLS method
# Format: functional
# Procedure, shortened: as §1
row,SMILES,MIC [µg/mL]
1,COc1cc(CN2CCN(c3cc4c(cc3F)c(=O)c(C(=O)O)cn4C3CC3)CC2)ccc1OCc1ccccc1,32

# Test system: Staphylococcus aureus
# Assay: Antibacterial activity against methicillin-sensitive Staphylococcus aureus 10-14 after 18 to 24 hrs by NCCLS method
# Format: functional
# Procedure, shortened: as §1
row,SMILES,MIC [µg/mL]
1,COc1cc(CN2CCN(c3cc4c(cc3F)c(=O)c(C(=O)O)cn4C3CC3)CC2)ccc1OCc1ccccc1,1

# Test system: Klebsiella pneumoniae
# Assay: Antibacterial activity against Klebsiella pneumoniae 10-2 after 18 to 24 hrs by NCCLS method
# Format: functional
# Procedure, shortened: as §1
row,SMILES,MIC [µg/mL]
1,COc1cc(CN2CCN(c3cc4c(cc3F)c(=O)c(C(=O)O)cn4C3CC3)CC2)ccc1OCc1ccccc1,> 128

# Test system: Enterococcus faecalis
# Assay: Antibacterial activity against Enterococcus faecalis 10-6 after 18 to 24 hrs by NCCLS method
# Format: functional
# Procedure, shortened: as §1
row,SMILES,MIC [µg/mL]
1,COc1cc(CN2CCN(c3cc4c(cc3F)c(=O)c(C(=O)O)cn4C3CC3)CC2)ccc1OCc1ccccc1,64

# Test system: Pseudomonas aeruginosa
# Assay: Antibacterial activity against Pseudomonas aeruginosa 10-12 after 18 to 24 hrs by NCCLS method
# Format: functional
# Procedure, shortened: as §1
row,SMILES,MIC [µg/mL]
1,COc1cc(CN2CCN(c3cc4c(cc3F)c(=O)c(C(=O)O)cn4C3CC3)CC2)ccc1OCc1ccccc1,32

# Test system: Klebsiella pneumoniae
# Assay: Antibacterial activity against Klebsiella pneumoniae 10-4 after 18 to 24 hrs by NCCLS method
# Format: functional
# Procedure, shortened: as §1
row,SMILES,MIC [µg/mL]
1,COc1cc(CN2CCN(c3cc4c(cc3F)c(=O)c(C(=O)O)cn4C3CC3)CC2)ccc1OCc1ccccc1,> 128

# Test system: Staphylococcus epidermidis
# Assay: Antibacterial activity against methicillin-resistant Staphylococcus epidermidis 10-10 after 18 to 24 hrs by NCCLS method
# Format: functional
# Procedure, shortened: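 Incubated at 35 °C for 18–24 h under NCCLS (M100-S11) standards. MIC was read as the lowest concentration giving complete inhibition of visible bacterial growth.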
row,SMILES,MIC [µg/mL]
1,COc1cc(CN2CCN(c3cc4c(cc3F)c(=O)c(C(=O)O)cn4C3CC3)CC2)ccc1OCc1ccccc1,128

# Test system: Escherichia coli
# Assay: Antibacterial activity against Escherichia coli ATCC 25922 after 18 to 24 hrs by NCCLS method
# Format: functional
# Procedure, shortened: as §1
row,SMILES,MIC [µg/mL]
1,COc1cc(CN2CCN(c3cc4c(cc3F)c(=O)c(C(=O)O)cn4C3CC3)CC2)ccc1OCc1ccccc1,0.5

# Test system: Escherichia coli
# Assay: Antibacterial activity against extended spectrum beta-lactamases producing Escherichia coli 10-4 after 18 to 24 hrs by NCCLS method
# Format: functional
# Procedure, shortened: as §1
row,SMILES,MIC [µg/mL]
1,COc1cc(CN2CCN(c3cc4c(cc3F)c(=O)c(C(=O)O)cn4C3CC3)CC2)ccc1OCc1ccccc1,> 128

# Test system: Escherichia coli
# Assay: Antibacterial activity against Escherichia coli 10-2 after 18 to 24 hrs by NCCLS method
# Format: functional
# Procedure, shortened: as §1
row,SMILES,MIC [µg/mL]
1,COc1cc(CN2CCN(c3cc4c(cc3F)c(=O)c(C(=O)O)cn4C3CC3)CC2)ccc1OCc1ccccc1,32

# Test system: Staphylococcus aureus
# Assay: Antibacterial activity against methicillin-sensitive Staphylococcus aureus 10-13 after 18 to 24 hrs by NCCLS method
# Format: functional
# Procedure, shortened: as §1
row,SMILES,MIC [µg/mL]
1,COc1cc(CN2CCN(c3cc4c(cc3F)c(=O)c(C(=O)O)cn4C3CC3)CC2)ccc1OCc1ccccc1,2

# Test system: Klebsiella pneumoniae
# Assay: Antibacterial activity against extended spectrum beta-lactamases producing Klebsiella pneumoniae 10-3 after 18 to 24 hrs by NCCLS method
# Format: functional
# Procedure, shortened: as §1
row,SMILES,MIC [µg/mL]
1,COc1cc(CN2CCN(c3cc4c(cc3F)c(=O)c(C(=O)O)cn4C3CC3)CC2)ccc1OCc1ccccc1,> 128

# Test system: Staphylococcus aureus
# Assay: Antibacterial activity against methicillin-sensitive Staphylococcus aureus 10-11 after 18 to 24 hrs by NCCLS method
# Format: functional
# Procedure, shortened: as §1
row,SMILES,MIC [µg/mL]
1,COc1cc(CN2CCN(c3cc4c(cc3F)c(=O)c(C(=O)O)cn4C3CC3)CC2)ccc1OCc1ccccc1,0.5

# Test system: Pseudomonas aeruginosa
# Assay: Antibacterial activity against Pseudomonas aeruginosa 10-5 after 18 to 24 hrs by NCCLS method
# Format: functional
# Procedure, shortened: as §1
row,SMILES,MIC [µg/mL]
1,COc1cc(CN2CCN(c3cc4c(cc3F)c(=O)c(C(=O)O)cn4C3CC3)CC2)ccc1OCc1ccccc1,32
